The target in data set [1] is T1, Peroxisome proliferator-activated receptor alpha (Homo sapiens) (UniProt Q07869).
T1 sequence (whole entry): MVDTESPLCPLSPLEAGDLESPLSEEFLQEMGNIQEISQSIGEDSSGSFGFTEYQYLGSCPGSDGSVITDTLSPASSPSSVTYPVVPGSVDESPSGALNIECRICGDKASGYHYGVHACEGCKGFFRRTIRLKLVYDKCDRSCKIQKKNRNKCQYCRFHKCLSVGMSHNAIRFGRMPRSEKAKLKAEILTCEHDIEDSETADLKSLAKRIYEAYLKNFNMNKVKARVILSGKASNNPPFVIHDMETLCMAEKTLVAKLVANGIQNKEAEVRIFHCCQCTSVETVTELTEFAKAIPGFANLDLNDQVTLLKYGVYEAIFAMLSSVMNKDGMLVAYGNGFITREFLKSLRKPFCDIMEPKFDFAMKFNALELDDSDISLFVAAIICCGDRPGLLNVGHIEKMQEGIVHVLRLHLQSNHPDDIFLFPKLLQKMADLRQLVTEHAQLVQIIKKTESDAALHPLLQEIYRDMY
Kind of data set: Agonist activity at human PPARalpha in human HepG2 cells co-transfected with PPRE3-TK-luc assessed as induction of transactivation activity at 10 uM by luciferase reporter gene assay relative to control. In kind it is functional, cell-based. The procedure, abridged: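 HepG2 cells were transfected with pSG5 vector carrying human PPARα cDNA and co-transfected with PPRE3-TK-luc. Firefly luciferase was read and normalised to β-galactosidase activity measured in an ELISA reader. Compound was tested at 10 µM. Results are expressed as fold induction versus vehicle (1% DMSO).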
A general note: Reporter assays use an easily measured gene product as a stand-in for the process of interest.

Data set [2] can be described thus: AUC (0 to infinity) in Wistar rat at 30 mg/kg, po. The data set is classed as ADME, organism-based. To be noted: plasma. More on the design: time infinity, dose 30 mg/kg, route oral. The procedure, abridged: (§1)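 Single oral dose of 30 mpk to fasted male Wistar rats (n = 6). Plasma concentrations were measured by LC–MS, and Tmax, Cmax, T1/2 and AUC(0–∞) were derived. Values are given as mean ± SD.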

Data set [3] deals with Rattus norvegicus. The experiment in a line: Antihyperlipidemic activity in Sprague-Dawley rat assessed as reduction of serum total cholesterol level at 3 mg/kg, po qd for 14 days relative to control. The data set is classed as functional. More on the design: scale not given: the % may be the effect or the level left. The procedure, abridged:
(§2)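 Male Sprague–Dawley rats were fed a high-cholesterol diet for 15 days, then given vehicle or compound by oral gavage once daily for 14 days. Serum TG, total cholesterol, LDL-C and HDL-C were measured. Results are expressed as % change versus vehicle (n = 9).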

Data set [4] has as its system Rattus norvegicus. The experiment in a line: Antihyperlipidemic activity in Sprague-Dawley rat assessed as increase of serum HDL-cholesterol level at 3 mg/kg, po qd for 14 days relative to control. The data set is classed as functional. In a few lines:
as §2

Data set [5] deals with Mus musculus. Kind of data set: Antihyperglycemic activity in db/db mouse assessed as reduction of serum glucose level at 3 mg/kg, po qd for 7 days relative to control. The data set is classed as functional. Details: scale not given: the % may be the effect or the level left. The procedure, abridged: (§3)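 Male db/db mice aged 6–8 weeks were dosed orally once daily for 7 days. Serum triglycerides and glucose were then measured. Results are expressed as % change versus vehicle-treated controls (n = 6).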

The test system of data set [6] is Rattus norvegicus. The experiment in a line: Antihyperlipidemic activity in Sprague-Dawley rat assessed as reduction of serum LDL-cholesterol level at 3 mg/kg, po qd for 14 days relative to control. The data set is classed as functional. Details: scale not given: the % may be the effect or the level left. In a few lines:
as §2

The nature of data set [7]: Tmax in Wistar rat at 30 mg/kg, po. In kind it is ADME, organism-based. Details: dose 30 mg/kg, route oral. To be noted: in vivo. The procedure, abridged:
as §1

For data set [8], the system named is Rattus norvegicus. Kind of data set: Antihyperlipidemic activity in Sprague-Dawley rat assessed as reduction of serum triglycerides level at 3 mg/kg, po qd for 14 days relative to control. In kind it is functional. More on the design: scale not given: the % may be the effect or the level left. In a few lines: as §2
For data set [9], the system named is Mus musculus. Kind of data set: Antihyperlipidemic activity in db/db mouse assessed as reduction of serum triglycerides level at 3 mg/kg, po qd for 7 days relative to control. In kind it is functional. More on the design: scale not given: the % may be the effect or the level left. The procedure, abridged: as §3
The nature of data set [10]: Cmax in Wistar rat at 30 mg/kg, po. In kind it is ADME, organism-based. Details: dose 30 mg/kg, route oral. To be noted: in vivo. In a few lines: as §1
A short description of data set [11]: Half life in Wistar rat at 30 mg/kg, po. The data set is classed as ADME, organism-based. More on the design: dose 30 mg/kg, route oral. To be noted: in vivo. The procedure, abridged:
as §1

The test system of data set [12] is Mus musculus. Kind of data set: Antihyperlipidemic activity in db/db mouse assessed as reduction of serum triglycerides level at 30 mg/kg, po qd for 7 days relative to control. The data set is classed as functional. More on the design: scale not given: the % may be the effect or the level left. In a few lines: as §3
Data set [13] deals with Rattus norvegicus. The experiment in a line: Antihyperlipidemic activity in Sprague-Dawley rat assessed as increase of serum HDL-cholesterol level at 30 mg/kg, po qd for 14 days relative to control. The data set is classed as functional. The procedure, abridged: as §2
Data set [14] concerns Rattus norvegicus. Kind of data set: Antihyperlipidemic activity in Sprague-Dawley rat assessed as reduction of serum total cholesterol level at 30 mg/kg, po qd for 14 days relative to control. In kind it is functional. Details: scale not given: the % may be the effect or the level left. The procedure, abridged: as §2
The test system of data set [15] is Mus musculus. Kind of data set: Antihyperglycemic activity in db/db mouse assessed as reduction of serum glucose level at 30 mg/kg, po qd for 7 days relative to control. The data set is classed as functional. Details: scale not given: the % may be the effect or the level left. In a few lines:
as §3

Data set [16] relates to Rattus norvegicus. Kind of data set: Antihyperlipidemic activity in Sprague-Dawley rat assessed as reduction of serum triglycerides level at 30 mg/kg, po qd for 14 days relative to control. The data set is classed as functional. Details: scale not given: the % may be the effect or the level left. The procedure, abridged:
as §2

Data set [17] has as its system Rattus norvegicus. The experiment in a line: Antihyperlipidemic activity in Sprague-Dawley rat assessed as reduction of serum LDL-cholesterol level at 30 mg/kg, po qd for 14 days relative to control. In kind it is functional. More on the design: scale not given: the % may be the effect or the level left. In a few lines: as §2

Activity calls are given as the source filed them. The calls are words filed in the database; no cut-off is given here.

With `Cc1ccc(-c2nc(COc3ccc(C[C@H]4CO[C@@](C)(C(=O)O)OC4)cc3)c(C)o2)cc1`, the fold change (FC) in data set [1] amounted to 14.7.

Turning to `C/C(=N\OCCOc1ccc(C[C@H]2CO[C@@](C)(C(=O)O)OC2)cc1)c1ccc2c(c1)CCCC2`, the fold change (FC) in data set [1] came out at 1.63.

Consider `COc1ccc(/C(C)=N/OCCOc2ccc(C[C@H]3CO[C@@](C)(C(=O)O)OC3)cc2)cc1OC`, for which, in data set [1], the fold change (FC) stood at 3.61.

Consider `C/C(=N\OCCOc1ccc(C[C@H]2CO[C@@](C)(C(=O)O)OC2)cc1)c1ccc(OC(F)(F)F)cc1`, for which the fold change (FC) in data set [1] came out at 3.48.

A word on the AUC(0-inf): it is the area under the concentration-time curve extrapolated to infinity. As usually defined, the Tmax is the time from dosing to the highest level. A word on the Cmax: it is the peak of the concentration-time curve. The term half-life denotes the time in which the quantity being followed falls by half. As for `COc1ccc(/C(C)=N/OCCOc2ccc(C[C@H]3CO[C@@](C)(C(=O)O)OC3)cc2)cc1`, the AUC(0-inf) in [2] stood at 1.42 µg·h/mL. The Activity with Rattus norvegicus [3] is recorded as -56%; in the data set on Rattus norvegicus [4] it was 68%; with Mus musculus [5], -45%; in the data set with Rattus norvegicus [6], -68%; in the data set on Rattus norvegicus [8] it was -54%; with Mus musculus [9] it was -53%. Moreover, the Tmax in data set [7] was 0.61 h. In [10], this compound came in with a Cmax of 0.12 µg/mL. Moreover, the half-life in [11] was 14 h. For the same compound, the fold change (FC) in data set [1] came out at 15.

In the case of `C/C(=N\OCCOc1ccc(C[C@H]2CO[C@@](C)(C(=O)O)OC2)cc1)c1ccc(C(F)(F)F)cc1`, the fold change (FC) in data set [1] was 5.79.

In the case of `C/C(=N\OCCOc1ccc(C[C@H]2CO[C@@](C)(C(=O)O)OC2)cc1)c1ccc2ccccc2c1`, in data set [1], the fold change (FC) is 1.76.

In the case of `C/C(=N\OCCOc1ccc(C[C@H]2CO[C@@](C)(C(=O)O)OC2)cc1)c1ccc(F)cc1`, the fold change (FC) in [1] is 10.5.

On to `C/C(=N\OCCOc1ccc(C[C@H]2CO[C@@](C)(C(=O)O)OC2)cc1)c1ccc(C)cc1`, for which the fold change (FC) in data set [1] was 10.8.

On to `Cc1ccc(-c2nc(CCCC[C@H]3CO[C@@](C)(C(=O)O)OC3)c(C)o2)cc1`, for which the Activity with Mus musculus [12] is -54%; with Rattus norvegicus [13], 62%; with Rattus norvegicus [14] it was -49%; in the data set with Mus musculus [15], -43%; with Rattus norvegicus [16] it was -51%; with Rattus norvegicus [17], -58%. Also, the Tmax in data set [7] was determined as 0.65 h. In addition, the half-life in data set [11] was 1.99 h. In addition, the fold change (FC) in data set [1] was determined as 12.7.

With `C/C(=N\OCCOc1ccc(C[C@H]2CO[C@@](C)(C(=O)O)OC2)cc1)c1ccc(S(C)(=O)=O)cc1`, in [1], the fold change (FC) was determined as 1.37.

Take `CN(CCOc1ccc(CC2SC(=O)NC2=O)cc1)c1ccccn1` (configuration not stated): in [1], the “fold change (FC)” value was “inactive”.

In the case of `C/C(=N\OCCOc1ccc(C[C@H]2CO[C@@](C)(C(=O)O)OC2)cc1)c1ccccc1`, the fold change (FC) in data set [1] stood at 10.8.

As for `C/C(=N\OCCOc1ccc(C[C@H]2CO[C@@](C)(C(=O)O)OC2)cc1)c1cccnc1`, the fold change (FC) in data set [1] was 2.36.
